Measurements published in ChEMBL document CHEMBL4304759, “Identifying Novel Anti-Osteoporosis Leads with a Chemotype-Assembly Approach” (J Med Chem, 2019).
Calls of active or inactive are those of the source. The calls are words filed in the database; no cut-off is given here.

What was measured:
[1] = Toxicity in ovariectomized Sprague-Dawley rat assessed as effect on total cholesterol level at 10 mg/kg/day, po for 3 months measured post-last dose; format: organism-based; conditions: in vivo
[2] = system: BMDM; experiment: Anti-osteoporosis activity in C57BL/6 mouse bone marrow macrophages assessed as inhibition of M-CSF/RANKL-induced osteoclast differentiation supplemented with fresh medium containing compounds every 2 days for 5 measured post-last dose by TRAP staining based assay; format: functional, cell-based
Method in brief: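 Mouse (C57BL/6, 6-week) BMMs were plated at 6×10³ cells/well with M-CSF 30 ng/mL overnight, then given complete α-MEM with M-CSF and GST-rRANKL 100 ng/mL plus compound at varied concentrations, refreshed every 2 days. At day 5 cells were fixed in 4% paraformaldehyde and TRAcP-stained; TRAcP+ cells with >3 nuclei were counted.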

[3] = system: Rattus norvegicus; experiment: Anti-osteoporosis activity in ovariectomized Sprague-Dawley rat assessed as reduction in serum CTX1 level at 10 mg/kg/day, po for 3 months measured post-last dose; format: functional, organism-based
[4] = Toxicity in ovariectomized Sprague-Dawley rat assessed as effect on uterus at 10 mg/kg/day, po for 3 months measured post-last dose; format: organism-based; conditions: in vivo
[5] = system: BMDM; experiment: Anti-osteoporosis activity in C57BL/6 mouse bone marrow macrophages assessed as inhibition of M-CSF/RANKL-induced osteoclast differentiation by measuring reduction in hydroxyapatite resorption at 0.01 to 1 uM measured after 48 hrs by microscopic analysis; format: functional, cell-based
Method in brief: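 BMMs were driven to mature osteoclasts with GST-rRANKL plus M-CSF (30 ng/mL) on collagen-coated plates. Equal numbers were reseeded onto hydroxyapatite-coated wells with GST-rRANKL/M-CSF, with or without compound, for 48 h. Cells were bleached off, resorbed areas imaged by inverted microscope, and percent surface resorbed quantified.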

[6] = Toxicity in ovariectomized Sprague-Dawley rat assessed as effect on thymus at 10 mg/kg/day, po for 3 months measured post-last dose; format: organism-based; conditions: in vivo
[7] = Toxicity in ovariectomized Sprague-Dawley rat assessed as effect on alkaline phosphatase level at 10 mg/kg/day, po for 3 months measured post-last dose; format: organism-based; conditions: in vivo
[8] = system: BMDM; experiment: Anti-osteoporosis activity in C57BL/6 mouse bone marrow macrophages assessed as inhibition of M-CSF/RANKL-induced osteoclast differentiation by measuring reduction in MMP9 gene expression at 0.1 uM supplemented with fresh medium containing compounds every 2 days for 5 by trizol-reagent based RT-PCR analysis; format: functional, cell-based
Method in brief: (§1)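 BMMs from femur/tibia of six-week-old C57BL/6 mice, seeded at 1×10^5 cells/well in complete α-MEM (10% FBS) with M-CSF 30 ng/mL and GST-rRANKL 100 ng/mL, with or without compound at 0.1 μM for 5 days. RNA extracted with TRIzol, reverse-transcribed, then qPCR with SYBR-type premix: 40 cycles of 95 °C 10 s, 56 °C 10 s, 72 °C 30 s.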

[9] = Cardiotoxicity in ovariectomized Sprague-Dawley rat assessed as effect on heart at 10 mg/kg/day, po for 3 months measured post-last dose; format: toxicity, organism-based; conditions: in vivo
[10] = Toxicity in ovariectomized Sprague-Dawley rat assessed as effect on creatinine level at 10 mg/kg/day, po for 3 months measured post-last dose; format: organism-based; conditions: in vivo
[11] = Toxicity in ovariectomized Sprague-Dawley rat assessed as effect on spleen at 10 mg/kg/day, po for 3 months measured post-last dose; format: organism-based; conditions: in vivo
[12] = Hepatotoxicity in ovariectomized Sprague-Dawley rat assessed as effect on liver at 10 mg/kg/day, po for 3 months measured post-last dose; format: toxicity, organism-based; conditions: in vivo
[13] = system: C3H 10T1/2; experiment: Cytotoxicity against mouse C3H10T1/2 cells assessed as effect on cell viability at 0.1 to 100 uM measured after 48 to 72 hrs by CCK8 assay; format: cell-based; conditions: c3h 10t1/2, 100 µM
Method in brief: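 C3H10T1/2 cells in log phase were seeded at 6×10^3 per well and held 24 h. They were then exposed to DMSO vehicle or compound at 0.1–100 μM for 48 h or 72 h. CCK-8 was added for 30 min at 37 °C and absorbance read at 450 nm.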

[14] = Toxicity in ovariectomized Sprague-Dawley rat assessed as effect on aspartate transaminase level at 10 mg/kg/day, po for 3 months measured post-last dose; format: organism-based; conditions: in vivo
[15] = system: BMDM; experiment: Anti-osteoporosis activity in C57BL/6 mouse bone marrow macrophages assessed as inhibition of M-CSF/RANKL-induced osteoclast differentiation by measuring reduction in c-FOS gene expression at 0.1 uM supplemented with fresh medium containing compounds every 2 days for 5 by trizol-reagent based RT-PCR analysis; format: functional, cell-based; method in brief: as §1
[16] = system: Rattus norvegicus; experiment: Anti-osteoporosis activity in ovariectomized Sprague-Dawley rat assessed as femur bone mineral density loss at 10 mg/kg/day, po for 3 months measured post-last dose by dual energy X-ray absorptiometry (RVb = 19%); format: functional
[17] = Toxicity in ovariectomized Sprague-Dawley rat assessed as effect on total triglyceride level at 10 mg/kg/day, po for 3 months measured post-last dose; format: organism-based; conditions: in vivo
[18] = system: BMDM; experiment: Anti-osteoporosis activity in C57BL/6 mouse bone marrow macrophages assessed as inhibition of M-CSF/RANKL-induced osteoclast differentiation by measuring reduction in NFATc1 gene expression at 0.1 uM supplemented with fresh medium containing compounds every 2 days for 5 by trizol-reagent based RT-PCR analysis; format: functional, cell-based; method in brief: as §1
[19] = Toxicity in ovariectomized Sprague-Dawley rat assessed as effect on blood urea nitrogen level at 10 mg/kg/day, po for 3 months measured post-last dose; format: organism-based; conditions: in vivo
[20] = system: Rattus norvegicus; experiment: Anti-osteoporosis activity in ovariectomized Sprague-Dawley rat assessed as reduction in femur bone mass loss at 10 mg/kg/day, po for 3 months measured post-last dose by micro-CT analysis; format: functional, organism-based
[21] = system: Rattus norvegicus; experiment: Anti-osteoporosis activity in ovariectomized Sprague-Dawley rat assessed as reduction in serum PINP level at 10 mg/kg/day, po for 3 months measured post-last dose; format: functional, organism-based
[22] = Toxicity in ovariectomized Sprague-Dawley rat assessed as effect on alanine aminotransferase level at 10 mg/kg/day, po for 3 months measured post-last dose; format: organism-based; conditions: in vivo
[23] = system: BMDM; experiment: Anti-osteoporosis activity in C57BL/6 mouse bone marrow macrophages assessed as inhibition of M-CSF/RANKL-induced osteoclast differentiation by measuring reduction in TRAcP gene expression at 0.1 uM supplemented with fresh medium containing compounds every 2 days for 5 by trizol-reagent based RT-PCR analysis; format: functional, cell-based; method in brief: as §1
[24] = system: Rattus norvegicus; experiment: Anti-osteoporosis activity in ovariectomized Sprague-Dawley rat assessed as reduction in serum osteocalcin level at 10 mg/kg/day, po for 3 months measured post-last dose; format: functional, organism-based
[25] = Pulmonary toxicity in ovariectomized Sprague-Dawley rat assessed as effect on lung at 10 mg/kg/day, po for 3 months measured post-last dose; format: organism-based; conditions: in vivo
[26] = system: Rattus norvegicus; experiment: Effect on serum RANKL level in ovariectomized Sprague-Dawley rat at 10 mg/kg/day, po for 3 months measured post-last dose; format: organism-based; conditions: in vivo
[27] = Renal toxicity in ovariectomized Sprague-Dawley rat assessed as effect on kidney at 10 mg/kg/day, po for 3 months measured post-last dose; format: organism-based; conditions: in vivo
[28] = system: C3H 10T1/2; experiment: Osteogenic activity in mouse C3H10T1/2 cells assessed as effect on osteogenic medium-induced osteoblast differentiation by measuring calcium deposition at 0.1 to 10 uM after 14 days by alizarin red dye-based assay; format: cell-based; conditions: c3h 10t1/2, 336 h
Method in brief: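 C3H10T1/2 cells were seeded at 5×10^4 cells/cm² in α-MEM with 10% FBS for 24 h. Osteogenic induction used medium with 5% FBS, 10⁻⁷ M dexamethasone, 50 μM ascorbic acid and 10 mM β-glycerol-phosphate, with or without compound, for 14 days. Cells were fixed in 4.0% formaldehyde and stained with 0.1% Alizarin red (pH 4.4) for 5 min at room temperature.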

Q: For `O=C(Cn1cc(-c2ccncc2)nn1)Nc1nccs1`, which Activity [1] is on record?
A: Non-Toxic

Q: What about the inhibition [2] of the same molecule?
A: Dose-dependent effect

Q: What about the IC50 ([2]; C57BL/6, BMDM, 5 days) of the same molecule?
A: 2 nM

Q: And the Activity [3]?
A: Active

Q: What about the Activity [4] of the same molecule?
A: Non-Toxic

Q: What about the inhibition [5] of the same molecule?
A: Active

Q: What about the Activity [6] of the same molecule?
A: Non-Toxic

Q: What about the Activity [7] of the same molecule?
A: Non-Toxic

Q: And the inhibition [8]?
A: Active

Q: And the Activity [9]?
A: Non-Toxic

Q: What about the Activity [10] of the same molecule?
A: Non-Toxic

Q: And the Activity [11]?
A: Non-Toxic

Q: And the Activity [12]?
A: Non-Toxic

Q: And the Activity [13]?
A: Non-Toxic

Q: What about the Activity [14] of the same molecule?
A: Non-Toxic

Q: What about the inhibition [15] of the same molecule?
A: Active

Q: And the Activity [16]?
A: 8%

Q: And the Activity [17]?
A: Non-Toxic

Q: And the inhibition [18]?
A: Active

Q: And the Activity [19]?
A: Non-Toxic

Q: What about the Activity [20] of the same molecule?
A: inactive

Q: What about the Activity [21] of the same molecule?
A: Active

Q: What about the Activity [22] of the same molecule?
A: Non-Toxic

Q: And the inhibition [23]?
A: Active

Q: What about the Activity [24] of the same molecule?
A: Active

Q: And the Activity [25]?
A: Non-Toxic

Q: And the Activity [26]?
A: Non-Toxic

Q: What about the Activity [27] of the same molecule?
A: Non-Toxic

Q: And the Activity [28]?
A: Non-Toxic
